Glyco luc inh: blocks N-linked glycosylation in D54 reporter cells; D54 ERlucT glycosylation luciferase reporter, 24 h; percent of 100 nM tunicamycin response; reporter increase, % at 12.5 µM; 360,000 compounds, 0.23% hits;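 active means mean luciferase reporter signal, scaled so untreated is 0 and the glycosylation-blocking control 100, at or above a set limit in every replicate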;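 further: luciferase carries N-glycosylation sites so blocking glycosylation raises the light; 0% = median of neutral control wells and 100% = median of 100 nM tunicamycin wells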
PfHsp90 yeast 2: reduces growth (ATP signal) of yeast expressing P. falciparum Hsp90; S. cerevisiae expressing PfHsp90, BacTiter-Glo ATP, 48 h; yeast lacking PDR1 and PDR3 efflux regulators; inhibition, % at 9.4 µM; 310,000 compounds, 0.32% hits; AID 504621;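 active means every replicate shows inhibition above about 80%, whatever the replicate mean, limit read from the data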;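 further: 0% = DMSO neutral controls and 100% = 20 µM radicicol positive controls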
Rtt109 HAT inh: inhibitors of Candida albicans Rtt109/Vps75 histone acetyltransferase | purified Rtt109/Vps75, ThioGlo CoA-SH fluorescence, 4 h | inhibition, % at 34.9 µM | 330,000 compounds, 0.16% hits;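 active means inhibition of at least 50% in every replicate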
Target sequence (Q5AAJ8 whole entry, looked up): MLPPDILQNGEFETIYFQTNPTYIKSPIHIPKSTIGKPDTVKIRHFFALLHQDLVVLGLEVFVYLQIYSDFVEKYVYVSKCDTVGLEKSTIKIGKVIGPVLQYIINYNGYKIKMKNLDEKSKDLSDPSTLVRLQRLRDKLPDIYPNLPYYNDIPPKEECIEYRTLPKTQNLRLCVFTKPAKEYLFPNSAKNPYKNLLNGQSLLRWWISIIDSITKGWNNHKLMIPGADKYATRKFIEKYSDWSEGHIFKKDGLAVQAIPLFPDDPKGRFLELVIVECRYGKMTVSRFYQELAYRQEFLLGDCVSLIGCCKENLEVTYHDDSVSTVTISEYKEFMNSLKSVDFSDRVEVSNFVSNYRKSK
PAX8 reporter: PAX8 transcriptional activity inhibition | AID 652154 | RMG-I TPO-luciferase reporter, SteadyGlo, 24 h | 360,000 compounds, 1.2% hits | inhibition, % at 12.6 µM;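 active means mean replicate inhibition at least 60% with every replicate also reaching 60%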;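 further: luciferase light reporting Pax8 driven TPO promoter activity; plate controls were median of neutral control wells for no effect and mitoxantrone controls for full effect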
Arrestin-AP2 inh: human beta-arrestin and AP2 interaction inhibition. FITC-arrestin peptide / GST-AP2 beads, flow cytometry; AP2 beta2 appendage carries R879A mutation. inhibition, % at 10 µM. 340,000 compounds, 0.31% hits;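 active means inhibition above a set limit, near 3 SD of compounds lacking own fluorescence, cut at about 54% in these data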;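 further: plate controls were DMSO wells for no effect and 5 µM unlabelled arrestin peptide for full effect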
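test system = AP2 appendage R879A on GSH beads | buffer or medium = PBS plus Tween 20 (0.05%) and BSA (0.1%) | incubation = 12 min plus 1 h, RT | detection = bead flow cytometry, FITC channel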
HIV Env fusion: blocks HIV Env-driven cell-cell fusion. HeLa-JRFL Env/CEM21 cell fusion, luciferase. inhibition, % at 12.3 µM. 360,000 compounds, 1.1% hits;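 active means mean replicate inhibition score of at least 50 and every replicate individually at or above 50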;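 further: 0% = plate neutral controls and 100% = maraviroc near 300 nM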
An asterisk follows results filed as active; u = inconclusive; x = no result shown; ! = repeats disagree; [ ] = remark or other dose. Hits are enriched below; roughly 2.3% of the tested compounds scored in any of these assays.

SMILES	Glyco luc inh	PfHsp90 yeast 2	Rtt109 HAT inh	PAX8 reporter	Arrestin-AP2 inh	HIV Env fusion
CN1CCN(C(=O)C[C@@H]2C=C[C@H](NS(=O)(=O)c3cccc(F)c3)[C@H](CO)O2)CC1	x	x	x	-7.4	x	7.0[16.7 µM]
CCOc1ccc(N(CC(=O)NCCSCc2ccc(Cl)cc2)S(C)(=O)=O)cc1	-3.2	0.6	0.3	28.3	42.1	80.5*
COc1ccc(CNC(=O)c2cccc3c(-c4cccc(C(N)=O)c4)coc23)cc1OC	59.8*	x	x	28.5	x	27.3
C[C@H](CO)N1C[C@H](C)[C@H](CN(C)S(=O)(=O)c2ccccc2)Oc2ccc(NS(=O)(=O)c3ccc(F)cc3)cc2CC1=O	x	x	x	x	x	57.6*[16.7 µM]
Cc1ccccc1Nc1nc(N)nc(CCl)n1	4.0	0.1	-7.5	102.1*	9.5	-41.6
COc1ccc(S(=O)(=O)Nc2ccc3c(c2)C(=O)N([C@H](C)CO)C[C@@H](C)[C@@H](CN(C)Cc2ccc(C(F)(F)F)cc2)OCCCC[C@H](C)O3)cc1	x	x	x	105.2*	x	73.9*[16.7 µM]
CCSc1ccc(-c2cc(NC=O)c3ncc(-c4cccc(C(=O)NCCN(C)C)c4)n3c2)cc1	-14.1	x	x	99.3*	x	4.7
Cc1c(C(=O)N2CCC[C@H]2CO)oc2c(F)cccc12	2.2	9.5	56.7*	-85.9	4.5	-27.1
O=C1/C(=C\c2ccc(Cl)cc2)CCC1CNc1ccc(Cl)cc1 (stereo not drawn)	20.1	147.0*	1.3	6.8	15.9	-3.5
CCc1ccc(CNC(=O)C2CCN(S(=O)(=O)N3CCCCC3)CC2)cc1	-2.1	x	x	80.6*	x	42.7
Cc1cccn2c(=O)c3cc(C(=O)NCC(C)C)sc3nc12	0.9	-8.9	-10.6	12.8	-14.2	-8.8
CN(C)S(=O)(=O)c1cccc(NC(=O)CNc2cccc(S(=O)(=O)N3CCCCC3)c2)c1	-2.9	x	x	32.3	x	64.0*
COc1ccc(NC(=O)Nc2cccc3c2O[C@H](CN(C)Cc2ccccc2)[C@H](C)CN([C@H](C)CO)C3=O)cc1	x	x	x	x	x	-10.1[16.7 µM]
C=CCC[C@H](Cc1ccc(F)cc1)C(=O)OC[C@H](Cc1c[nH]c2ccccc12)NC(=O)[C@@H](CC=C)CC(=O)N(CCO)Cc1ccccc1	-3.8	-22.0	0.5	28.6	0.5	24.6
Nc1[nH]nc2nc(N3CCOCC3)nc(-c3ccccc3)c12	-4.0	x	-4.4	x	3.0	67.1*
C[C@@H]1CN([C@H](C)CO)C(=O)c2cc(NC(=O)Nc3ccc(F)cc3)ccc2O[C@@H](C)CCCCO[C@H]1CN(C)Cc1ccc(C(F)(F)F)cc1	x	x	x	106.6*	x	67.9*[16.7 µM]
COc1ccccc1NC(=O)N[C@@H]1C=C[C@H](CC(=O)NCc2ccc(Cl)c(Cl)c2)O[C@@H]1CO	x	x	x	8.7	x	74.1*[16.7 µM]
COc1ccccc1C#Cc1ccc([C@H]2[C@@H](CO)N3CCCCN(C(=O)C4CC4)C[C@@H]23)cc1	x	x	x	-7.3	x	x
CCCCN1C(C)=CC(=C2C(=O)c3ccccc3C2=O)C=C1C	-18.9	39.4	-0.9	-1.7	11.6	-41.2
Cc1ccccc1C(=O)N/N=C/c1ccc([N+](=O)[O-])s1	7.3	0.1	4.2	x	-2.3	x
COc1cccc(S(=O)(=O)Nc2ccc3c(c2)[C@@H]2C[C@H](CC(=O)NCc4ccccc4F)O[C@@H](CO)[C@@H]2O3)c1	x	x	x	-21.2	x	2.5[16.7 µM]
CCOC(=O)c1ccc(N2C(=O)CC(N3CCC(O)(c4ccc(Br)cc4)CC3)C2=O)cc1 (stereo not drawn)	1.1	96.4*	7.1	x	-8.7	x
COc1ccc(S(=O)(=O)Nc2ccc3c(c2)C(=O)N([C@H](C)CO)C[C@H](C)[C@H](CN(C)Cc2ccc(C(F)(F)F)cc2)OCCCC[C@@H](C)O3)cc1	x	x	x	47.3	x	-21.5[16.7 µM]
C[C@H](CO)N1C[C@H](C)[C@@H](CN(C)CC2CCCCC2)Oc2ccc(NC(=O)Nc3cccc4ccccc34)cc2CC1=O	x	x	x	46.9	x	24.5[16.7 µM]
O=C(O)/C=C\c1cn(-c2ccccc2)nc1-c1cc2ccccc2o1	0.9	u	10.7	20.5	3.7	4.0
Cc1nc2ccc3nc(NC(=O)c4ccc5c(c4)OCCO5)sc3c2s1	1.6	2.9	-1.3	x	5.7	x

Source: PubChem BioAssay (several laboratories)
